MEKK2wt PB1 HTS = modulators of MEK5 binding to wildtype MEKK2, primary screen, biochemical, multiplex bead flow cytometry, Alexa488-MEK5 | binding response (% of control), % at 10 µM | Alexa488-MEK5 binding to MEKK2 WT; actives lie on both sides | 290,000 compounds, 1.1% hits | Mitogen-activated protein kinase kinase kinase 2 (Homo sapiens), Q9Y2U5; in the data active means binding response below about 67% or above about 130%
UBC13 inh = UBC13 polyubiquitin chain formation inhibitors, primary screen, biochemical, TR-FRET, uHTS. inhibition, % at 20 µM. Ubiquitin-conjugating enzyme E2 N (Homo sapiens), P61088. 330,000 compounds, 0.47% hits. AID 485273, 2010; in the data active means inhibition above about 45%, passing the limit was not always enough
Apaf-1 inh = inhibitors of human Apaf-1 apoptosome, primary screen, biochemical, DEVD-Rh110 fluorescence, uHTS | inhibition, % at 20 µM | 330,000 compounds, 0.71% hits | reconstituted apoptosome caspase-3 activity | Apoptotic protease-activating factor 1 (Homo sapiens), O14727 | AID 489030, 2010; active means inhibition of at least 40% at 20 µM;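 further: plate controls were DMSO wells for no effect and DEVD-CHO caspase inhibitor wells for full effect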
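detection = Rh110 fluorescence intensity | test system = biochemical Apaf-1 apoptosome reconstitution | also added = cytochrome c and DEVD-Rh110 substrate | schedule = 30 min plus 50 min, RT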
MEKK2 mut-MEK5 = MEK5 binding signal on mutant MEKK2 PB1, primary screen, biochemical, multiplex bead flow cytometry, Alexa488-MEK5; Alexa488-MEK5 binding to MEKK2 mutant; percent response, % at 10 µM; 290,000 compounds, 0.35% hits; AID 1530, 2009; in the data active means percent response above about 24%, passing the limit was not always enough
MEKK3 PB1 HTS = modulators of MEKK3-MEK5 PB1 binding, primary screen, biochemical, wildtype MEKK3, multiplex bead flow cytometry, Alexa488-MEK5 | binding response (% of control), % at 10 µM | 290,000 compounds, 1.4% hits | Mitogen-activated protein kinase kinase kinase 3 (Homo sapiens), Q99759 | bead-based flow cytometry, Alexa488-MEK5 binding to MEKK3; actives lie on both sides; 0 = blocked by unlabeled MEK5, 100 = vehicle;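 active means binding response more than 3 SD above or below the average of its plate-row segment, actives on both sides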;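 further: Alexa488 bead fluorescence after subtracting the streptavidin-only scavenger bead signal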
MEKK2wt confirm = modulators of MEK5 binding to wildtype MEKK2, confirmation, biochemical, single concentration, multiplex bead flow cytometry; 5,900 compounds, 2.4% hits; shares compounds with MEKK3 PB1 HTS; binding response (% of control), % at 10 µM; Alexa488-MEK5 binding to MEKK2 WT; actives lie on both sides; AID 1892, 2009; in the data active means binding response below about 16% or above about 210%; inactive means in between
MEKK2mut confirm = mutant MEKK2 PB1-MEK5 binding signal retest – biochemical, single concentration, multiplex bead flow cytometry, confirmation; 5,900 compounds, 2% hits; shares compounds with MEKK3 PB1 HTS; percent response, % at 10 µM; Alexa488-MEK5 binding to MEKK2 mutant; in the data active means percent response mostly above about 71%, no sharp cut-off; inactive means mostly below about 38%;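 further: higher means compound restores mutant binding toward wildtype level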
MEKK3-MEK5 inh = MEKK3 wild-type PB1 binding to MEK5, inhibitors, confirmation, biochemical, bead multiplex flow cytometry, single concentration, wildtype; shares compounds with MEKK3 PB1 HTS; Alexa488-MEK5 binding to MEKK3; hits give low values; binding response (% of control), % at 10 µM; 5,900 compounds, 1.8% hits; AID 1894, 2009;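 active means binding response below 72% of control, or above a set upper limit, though filed actives all read lower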;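 further: 100% = DMSO only wells and 0% = binding blocked by excess unlabeled MEK5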
Starred values were filed as active, the others as inactive; nt = no result given; [ ] = another dose, or the depositor's remark. This is a sample that favours compounds with a hit; in the whole collection about 2.9% have one here.

SMILES	MEKK2wt PB1 HTS	UBC13 inh	Apaf-1 inh	MEKK2 mut-MEK5	MEKK3 PB1 HTS	MEKK2wt confirm	MEKK2mut confirm	MEKK3-MEK5 inh
O=C(Nc1ccc(Nc2ccccc2)cc1)c1ccc(Cl)cc1[N+](=O)[O-]	nt	-1	3	nt	nt	nt	nt	nt
COc1ccccc1NS(=O)(=O)c1cc(NC(=O)c2cc3ccccc3oc2=O)ccc1C	105	-7	7	0	157*	96	-11	98
CCCN(CCC)CC(O)Cn1cc(/C=C/C(=O)c2ccccc2)c2ccccc21 (centres undefined)	154*	nt	nt	21	88	150	21	99
CCOc1cc(CNCCO)cc(Br)c1OCc1ccccc1Cl	142*	43	12	12	102	148	33	104
Cc1ccc(C(=O)NNC(=O)c2ccc(S(=O)(=O)N(C)c3ccccc3)cc2)cc1	nt	1	-4	nt	nt	nt	nt	nt
COc1ccc(Cc2nnc(SCC(=O)N3CCCCC3)o2)cc1	99	0	4	-6	101	nt	nt	nt
COc1ccc(N=C2S/C(=C\c3cccs3)C(=O)N2CC(C)C)cc1	90	-3	3	-7	82*[inhibitor]	103	-1	107
O=[N+]([O-])c1cccc(S(=O)(=O)N2CCCC2)c1	nt	3	-1	90*	15*[inhibitor]	95	-2	95
CC(=O)[C@H]1[C@H]([C@H](O)[C@H](O)CO)O[C@](O)(C(=O)O)C[C@@H]1O	nt	-7	-6	nt	nt	nt	nt	nt
CCn1cc(C=C2C(=O)c3ccccc3C2=O)c2ccccc21	33*[inhibitor]	nt	nt	-4	68	39	-26	84
O=C(O)C1Cc2[nH]cnc2C(c2ccccc2O)N1 (centres undefined)	92	-8	7	-1	60*[inhibitor]	96	-2	96
CCc1ccc(NC(=S)NC(=O)CC(C)C)cc1	110	13	0	1	148*	104	11	108
COc1cc(Cl)c(NS(=O)(=O)c2ccc(-c3ccc(=O)[nH]n3)o2)c(OC)c1	98	-10	-3	1	98	nt	nt	nt
CCc1cc(C(=O)N(C)CC(=O)Nc2c(Cl)cccc2Cl)sc1C	nt	-6	2	nt	nt	nt	nt	nt
CC(C)(C)NC(=O)COC(=O)CNC(=O)c1cc(Cl)cc([N+](=O)[O-])c1	106	-8	-1	0	131*	92	-8	89
COc1ccc2[nH]cc(CCNC(C)=O)c2c1	106	17	-3	44*	108	100	-1	102
Cc1ccc2c(-c3csc(N)n3)c[nH]c2c1	88	-27	26	-3	87	nt	nt	nt
COc1ccccc1CNC(=S)Nc1ccc2nc(N3CCN(C)CC3)cc(C)c2c1	138*	26	2	22	105	141	9	101

High-throughput results deposited in PubChem BioAssay by several laboratories.
